Measured values from ChEMBL document CHEMBL1155016, “Locking the two ends of tetrapeptidic HTLV-I protease inhibitors inside the enzyme” (Bioorg Med Chem, 2008).

Key:
Protease = Protease (Human T-cell leukemia virus type I, UniProt Q82134, L40I); assay: Inhibition of HTLV1 protease L40I mutant
Outline: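 HTLV-I protease carrying the L40I substitution, which blocks autolysis and stabilises the enzyme; run by the group's earlier reported protocol; potency given as IC50 in nM.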

[1] = molecular target: Protease (Human immunodeficiency virus 1) (UniProt Q9YQ12); assay: Inhibition of HIV1 protease at 50 nM
Protease (Human immunodeficiency virus 1), sequence (Q9YQ12 as listed by the source): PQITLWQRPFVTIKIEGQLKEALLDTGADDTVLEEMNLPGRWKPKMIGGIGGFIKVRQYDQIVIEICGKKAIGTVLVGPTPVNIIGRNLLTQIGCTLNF

Protease, sequence (Q82134 entry or part of it L40I): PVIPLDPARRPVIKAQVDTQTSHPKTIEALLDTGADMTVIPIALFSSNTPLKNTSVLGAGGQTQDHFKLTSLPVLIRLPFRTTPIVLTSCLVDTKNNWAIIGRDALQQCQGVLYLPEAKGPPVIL

CC(C)(C)C(=O)N[C@H](C(=O)N[C@H](C(=O)N[C@@H](Cc1ccccc1)[C@H](O)C(=O)N1CSC(C)(C)[C@H]1C(=O)NCC1CC1)C(C)(C)C)c1ccccc1
IC50 (Protease): 187 nM
inhibition [1]: > 98%

CC(=O)N[C@H](C(=O)N[C@H](C(=O)N[C@@H](Cc1ccccc1)[C@H](O)C(=O)N1CSC(C)(C)[C@H]1C(=O)NCC1CC1)C(C)(C)C)c1ccccc1
IC50 (Protease): 146 nM
inhibition [1]: > 98%

CC(C)CCNC(=O)[C@H]1N(C(=O)[C@@H](O)[C@H](Cc2ccccc2)NC(=O)[C@@H](NC(=O)[C@@H](NC(=O)CC(C)C)c2ccccc2)C(C)(C)C)CSC1(C)C
IC50 (Protease): 107 nM
inhibition [1]: > 98%

CC(C)CNC(=O)[C@H]1N(C(=O)[C@@H](O)[C@H](Cc2ccccc2)NC(=O)[C@@H](NC(=O)[C@@H](NC(=O)C(C)(C)C)c2ccccc2)C(C)(C)C)CSC1(C)C
IC50 (Protease): 83 nM
inhibition [1]: > 98%

CC(NC(=O)[C@H]1N(C(=O)[C@@H](O)[C@H](Cc2ccccc2)NC(=O)[C@@H](NC(=O)[C@@H](NC(=O)C2CC2)c2ccccc2)C(C)(C)C)CSC1(C)C)C(C)(C)C (stereo not given in full)
IC50 (Protease): 85 nM
inhibition [1]: > 98%

CC(C)(C)[C@H](NC(=O)[C@@H](N)c1ccccc1)C(=O)N[C@@H](Cc1ccccc1)[C@H](O)C(=O)N1CSC(C)(C)[C@H]1C(=O)NCC1CC1
IC50 (Protease): 928 nM
inhibition [1]: > 98%

CC(C)CC(=O)N[C@H](C(=O)N[C@H](C(=O)N[C@@H](Cc1ccccc1)[C@H](O)C(=O)N1CSC(C)(C)[C@H]1C(=O)NCC(C)(C)C)C(C)(C)C)c1ccccc1
IC50 (Protease): 82 nM
inhibition [1]: > 98%

CCCC(=O)N[C@H](C(=O)N[C@H](C(=O)N[C@@H](Cc1ccccc1)[C@H](O)C(=O)N1CSC(C)(C)[C@H]1C(=O)NCC(C)C)C(C)(C)C)c1ccccc1
IC50 (Protease): 104 nM
inhibition [1]: > 98%

CCC(=O)N[C@H](C(=O)N[C@H](C(=O)N[C@@H](Cc1ccccc1)[C@H](O)C(=O)N1CSC(C)(C)[C@H]1C(=O)NCC(C)C)C(C)(C)C)c1ccccc1
IC50 (Protease): 105 nM
inhibition [1]: > 98%

CC(C)CNC(=O)[C@H]1N(C(=O)[C@@H](O)[C@H](Cc2ccccc2)NC(=O)[C@@H](NC(=O)[C@@H](NC(=O)C2CC2)c2ccccc2)C(C)(C)C)CSC1(C)C
IC50 (Protease): 97 nM
inhibition [1]: > 98%

CC(C)CC(=O)N[C@H](C(=O)N[C@H](C(=O)N[C@@H](Cc1ccccc1)[C@H](O)C(=O)N1CSC(C)(C)[C@H]1C(=O)NC(C)C(C)C)C(C)(C)C)c1ccccc1 (stereo not given in full)
IC50 (Protease): 107 nM
inhibition [1]: > 98%

CC(C)(C)CNC(=O)[C@H]1N(C(=O)[C@@H](O)[C@H](Cc2ccccc2)NC(=O)[C@@H](NC(=O)[C@@H](NC(=O)C(C)(C)C)c2ccccc2)C(C)(C)C)CSC1(C)C
IC50 (Protease): 97 nM
inhibition [1]: > 98%

CCCC(=O)N[C@H](C(=O)N[C@H](C(=O)N[C@@H](Cc1ccccc1)[C@H](O)C(=O)N1CSC(C)(C)[C@H]1C(=O)NCCC(C)C)C(C)(C)C)c1ccccc1
IC50 (Protease): 95 nM
inhibition [1]: > 98%

CCCC(=O)N[C@H](C(=O)N[C@H](C(=O)N[C@@H](Cc1ccccc1)[C@H](O)C(=O)N1CSC(C)(C)[C@H]1C(=O)NCC1CC1)C(C)(C)C)c1ccccc1
IC50 (Protease): 113 nM
inhibition [1]: > 98%

CC(C)C(C)NC(=O)[C@H]1N(C(=O)[C@@H](O)[C@H](Cc2ccccc2)NC(=O)[C@@H](NC(=O)[C@@H](N)c2ccccc2)C(C)(C)C)CSC1(C)C (stereo not given in full)
IC50 (Protease): 354 nM
inhibition [1]: > 98%
